Assay [1] has as its system MCF7. Briefly: Cytotoxicity against human MCF7 after 24 hrs by MTT assay. The settings on record: MCF7, 24 h. It is filed as functional, cell-based. The method, boiled down:
(§1)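 Cells grown in MEM with 10% FBS and 1% glutamine at 5% CO2, seeded at 1.0×10^4 cells. Exposed to compounds at 1–100 µM in medium containing 0.1% DMSO for 24 h at 37 °C. MTT (1 mg/ml) added for 5 h at 37 °C, then DMSO added and absorbance read at 540 nm. Run in triplicate; IC50 determined.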

The test system of assay [2] is Staphylococcus aureus. The experiment in a line: Antibacterial activity against Staphylococcus aureus ATCC 29213 after 24 hrs by browth microdilution assay. It is filed as functional. The settings on record: ATCC 29213, 24 h. The method, boiled down:
(§2)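 Broth microdilution per CLSI. Colonies suspended in 0.9% saline and adjusted to McFarland 0.5. Compounds dissolved in DMSO, diluted with distilled water to 100, 50, 25, 12.5, 6.25 and 3.125 µg/ml, with DMSO as negative control. Gentamycin (Gram-negative) and amikacin (Gram-positive) served as reference drugs. Incubation at 37 °C for 24 h. MIC taken as the lowest concentration preventing visible growth.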

For assay [3], the system named is Candida tropicalis. Briefly: Antifungal activity against Candida tropicalis ATCC 20336 after 48 hrs by browth microdilution assay. It is filed as functional. In outline: (§3)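 Yeast colonies suspended in 0.9% saline and adjusted to McFarland 0.5, then tested by CLSI broth microdilution. Compounds in DMSO, diluted with distilled water to 3.125–100 µg/ml, with DMSO as negative control and nystatin as reference. Incubation at 37 °C, read after 48 h. MIC is the lowest concentration with no visible growth.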

For assay [4], the system named is Candida albicans. The experiment in a line: Antifungal activity against Candida albicans ATCC 90028 after 48 hrs by browth microdilution assay. It is filed as functional. In outline: as §3
In assay [5] the test system is Pichia kudriavzevii. Briefly: Antifungal activity against Candida krusei ATCC 6268 after 48 hrs by browth microdilution assay. The assay is classed as functional. In outline: as §3
The test system of assay [6] is Enterococcus faecalis. Briefly: Antibacterial activity against Enterococcus faecalis ATCC 29212 after 24 hrs by browth microdilution assay. The settings on record: ATCC 29212, 24 h. The assay is classed as functional. The method, boiled down:
as §2

Assay [7] concerns Nakaseomyces glabratus. Briefly: Antifungal activity against Candida glabrata ATCC 32554 after 48 hrs by browth microdilution assay. The assay is classed as functional. In outline:
as §3

The subject of assay [8] is Staphylococcus epidermidis. The experiment in a line: Antibacterial activity against Staphylococcus epidermidis ATCC 12228 after 24 hrs by browth microdilution assay. The settings on record: ATCC 12228, 24 h. The assay is classed as functional. In outline:
as §2

Assay [9] relates to Enterobacter cloacae. The experiment in a line: Antibacterial activity against Enterobacter cloacae ATCC 13047 after 24 hrs by browth microdilution assay. It is filed as functional. In outline: as §2
The subject of assay [10] is Pseudomonas aeruginosa. The experiment in a line: Antibacterial activity against Pseudomonas aeruginosa ATCC 27853 after 24 hrs by browth microdilution assay. The assay is classed as functional. In outline: as §2
Assay [11] concerns Escherichia coli. The experiment in a line: microbe, parasite or virus in culture. The settings on record: ATCC 25922, 24 h.
Assay [12] deals with Staphylococcus aureus (ATCC 25923). The experiment in a line: Antibacterial activity against Staphylococcus aureus ATCC 25923 after 24 hrs by browth microdilution assay. The settings on record: ATCC 25923, 24 h.
The test system of assay [13] is HeLa. The experiment in a line: Cytotoxicity against human HeLa after 24 hrs by MTT assay. The assay is classed as functional, cell-based. In outline: as §1
Assay [14] has as its system Proteus vulgaris. The experiment in a line: Antibacterial activity against Proteus vulgaris ATCC 13315 after 24 hrs by browth microdilution assay. The assay is classed as functional. The method, boiled down: as §2

The values below come from ChEMBL document CHEMBL1157014, “Synthesis, characterization and biological evaluation of some thiourea derivatives bearing benzothiazole moiety as potential antimicrobial and anticancer agents” (Eur J Med Chem, 2010).

≈ marks a conversion by molar mass, not a printed value.

Turning to `CCCC(=O)NC(=S)Nc1nc2cc(N)ccc2s1`, in assay [1], the IC50 stood at 44.7 µM. The MIC in assay [2] was found to be 50 µg/mL (≈ 170 µM); in assay [3] (ATCC 20336, 48 h), 50 µg/mL (≈ 170 µM); in assay [4] (ATCC 90028, 48 h), 20 µg/mL (≈ 67.9 µM); in assay [5] (ATCC 6268, 48 h), 50 µg/mL (≈ 170 µM); in assay [6], 50 µg/mL (≈ 170 µM); in [7] (ATCC 32554, 48 h) it was 50 µg/mL (≈ 170 µM). The MIC in assay [8] amounted to 50 µg/mL (≈ 170 µM).
As for `Nc1ccc2sc(NC(=S)NC(=O)c3ccccc3)nc2c1`, the MIC in assay [9] (ATCC 13047, 24 h) stood at 50 µg/mL (≈ 152 µM); in assay [10] (ATCC 27853, 24 h), 50 µg/mL (≈ 152 µM); in assay [2], 50 µg/mL (≈ 152 µM); in [3] (ATCC 20336, 48 h), 50 µg/mL (≈ 152 µM); in assay [4] (ATCC 90028, 48 h) it was 25 µg/mL (≈ 76.1 µM); in assay [11], 50 µg/mL (≈ 152 µM). Besides, the MIC is 50 µg/mL (≈ 152 µM) in [12]; 25 µg/mL (≈ 76.1 µM) in assay [5] (ATCC 6268, 48 h); 50 µg/mL (≈ 152 µM) in [6]; 25 µg/mL (≈ 76.1 µM) in [7] (ATCC 32554, 48 h); 50 µg/mL (≈ 152 µM) in [14] (ATCC 13315, 24 h); 50 µg/mL (≈ 152 µM) in [8]. Moreover, the IC50 in [1] was found to be 38.6 µM; in [13], 70.1 µM.
Consider `O=C(NC(=S)Nc1nc2ccccc2s1)c1ccccc1`, for which the IC50 in assay [1] was determined as 37.3 µM; in [13], 57.5 µM. Also, the MIC turned out to be 50 µg/mL (≈ 160 µM) in assay [3] (ATCC 20336, 48 h); 50 µg/mL (≈ 160 µM) in assay [4] (ATCC 90028, 48 h); 50 µg/mL (≈ 160 µM) in assay [5] (ATCC 6268, 48 h); 25 µg/mL (≈ 79.8 µM) in assay [7] (ATCC 32554, 48 h).
Regarding `O=C(NC(=S)Nc1nc2cc([N+](=O)[O-])ccc2s1)c1ccc([N+](=O)[O-])cc1`, the MIC in [9] (ATCC 13047, 24 h) stood at 25 µg/mL (≈ 62 µM); in assay [10] (ATCC 27853, 24 h), 50 µg/mL (≈ 124 µM); in [2], 50 µg/mL (≈ 124 µM); in assay [3] (ATCC 20336, 48 h), 25 µg/mL (≈ 62 µM); in assay [4] (ATCC 90028, 48 h), 25 µg/mL (≈ 62 µM); in assay [11] it was 50 µg/mL (≈ 124 µM). Besides, the MIC in assay [12] stood at 50 µg/mL (≈ 124 µM); in assay [5] (ATCC 6268, 48 h), 25 µg/mL (≈ 62 µM); in assay [6], 50 µg/mL (≈ 124 µM); in assay [7] (ATCC 32554, 48 h) it was 25 µg/mL (≈ 62 µM); in [14] (ATCC 13315, 24 h), 25 µg/mL (≈ 62 µM); in assay [8] it was 25 µg/mL (≈ 62 µM). Besides, the half-maximal inhibitory concentration (IC50) in assay [1] worked out at 35.2 µM; in [13], 68.5 µM.
Consider `O=C(NC(=S)Nc1nc2cc(Br)ccc2s1)c1ccc([N+](=O)[O-])cc1`, for which the values for the half-inhibitory concentration (IC50) in [1] and in [13] were 32.4 µM and 56.5 µM, respectively. Moreover, the MIC worked out at 50 µg/mL (≈ 114 µM) in [2]; 50 µg/mL (≈ 114 µM) in assay [3] (ATCC 20336, 48 h); 50 µg/mL (≈ 114 µM) in assay [4] (ATCC 90028, 48 h); 50 µg/mL (≈ 114 µM) in [12]; 50 µg/mL (≈ 114 µM) in assay [5] (ATCC 6268, 48 h); 50 µg/mL (≈ 114 µM) in assay [6]. The MIC worked out at 50 µg/mL (≈ 114 µM) in [7] (ATCC 32554, 48 h) and 50 µg/mL (≈ 114 µM) in assay [8].
Consider NYSTATIN, for which the MIC in assay [3] came to 4 µg/mL; in assay [4], 1 µg/mL; in [5] it was 0.5 µg/mL; in assay [7], 2 µg/mL.
As to GENTAMICIN, the MIC in assay [9] came to 2 µg/mL; in [10] it was 1 µg/mL; in assay [14], 2 µg/mL.
`CCCC(=O)NC(=S)Nc1nc2cc(Br)ccc2s1`: the MIC came to 50 µg/mL (≈ 140 µM) in assay [9] (ATCC 13047, 24 h); 50 µg/mL (≈ 140 µM) in assay [10] (ATCC 27853, 24 h); 50 µg/mL (≈ 140 µM) in [2]; 50 µg/mL (≈ 140 µM) in [3] (ATCC 20336, 48 h); 25 µg/mL (≈ 69.8 µM) in assay [4] (ATCC 90028, 48 h); 50 µg/mL (≈ 140 µM) in [5] (ATCC 6268, 48 h). The MIC in assay [6] came out at 50 µg/mL (≈ 140 µM); in [7] (ATCC 32554, 48 h), 50 µg/mL (≈ 140 µM); in assay [14] (ATCC 13315, 24 h) it was 50 µg/mL (≈ 140 µM); in [8] it was 50 µg/mL (≈ 140 µM). The IC50 in [1] worked out at 45.7 µM; in assay [13], 60.2 µM.
Turning to `O=C(NC(=S)Nc1nc2cc(Br)ccc2s1)c1ccccc1`, the figures for the IC50 in assay [1] and in [13] were 32.1 µM and 64.6 µM, respectively. For the same compound, the MIC in assay [2] worked out at 50 µg/mL (≈ 127 µM); in assay [3] (ATCC 20336, 48 h), 50 µg/mL (≈ 127 µM); in [4] (ATCC 90028, 48 h), 25 µg/mL (≈ 63.7 µM); in assay [12], 50 µg/mL (≈ 127 µM); in assay [5] (ATCC 6268, 48 h), 50 µg/mL (≈ 127 µM); in assay [6] it was 50 µg/mL (≈ 127 µM). In addition, the MIC is 25 µg/mL (≈ 63.7 µM) in [7] (ATCC 32554, 48 h) and 50 µg/mL (≈ 127 µM) in assay [8].
